# Measured values: ChEMBL document CHEMBL3044620, “Cinnamic acid inhibits growth but stimulates production of pathogenesis factors by in vitro cultures of Fusarium oxysporum f.sp. niveum” (2008)
# Legend:
# [1] = tested on: Fusarium oxysporum f. sp. niveum; experiment: Growth inhibition of Fusarium oxysporum f. sp. niveum assessed as reduction in conidial germination measured […]; assay type: functional, organism-based
# Summary of the method: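 Conidia came from a 7-day liquid culture (28 °C), collected by filtration and diluted in sterile water. 0.1 mL was spread on 2% water agar plates containing cinnamic acid (200–1600 mg L-1; water control) and incubated at 28 °C for 3 days. Colonies were counted daily. Three replicate plates per treatment.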
# [2] = tested on: Fusarium oxysporum f. sp. niveum; experiment: Growth inhibition of Fusarium oxysporum f. sp. niveum assessed as mycelium dry weight at 1600 mg/L measured 7 days post compound treatment (reference value: 0.22 +/- 0.01 g); assay type: functional
# Summary of the method: (§1)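 Strain NJAUS-1 was grown in 30 mL potato dextrose broth (pH 4.5, HCl), inoculated with a 5 mm plug from a 7-day PDA culture. Flasks were shaken at 170 rpm, 28 °C, for 7 days. Mycelium was filtered and dried at 80 °C for 12 h to constant dry weight. Cinnamic acid was tested at 200–1600 mg L-1; controls received sterile water. Three replicates, mean ± SE.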
# [3] = tested on: Fusarium oxysporum f. sp. niveum; experiment: Stimulation of proteinase activity in Fusarium oxysporum f. sp. niveum at 1600 mg/L measured 7 days post compound treatment (reference value: 0.42 +/- 0.2 U//min/ml); assay type: functional
# [4] = tested on: Fusarium oxysporum f. sp. niveum; experiment: Stimulation of proteinase activity in Fusarium oxysporum f. sp. niveum at 1600 mg/L measured 7 days post compound treatment by Tseng and Mount method
# [5] = tested on: Fusarium oxysporum f. sp. niveum; experiment: Stimulation of pectinase activity in Fusarium oxysporum f. sp. niveum at 1600 mg/L measured 7 days post compound treatment by DNS method (reference value: 0.01 +/- 0.0 U//ml/min); assay type: functional
# [6] = tested on: Fusarium oxysporum f. sp. niveum; experiment: Stimulation of cellulase activity in Fusarium oxysporum f. sp. niveum at 1600 mg/L measured 7 days post compound treatment by DNS method; assay type: functional
# [7] = tested on: Neurospora crassa; experiment: Growth inhibition of Neurospora crassa assessed as inhibition of mycelial growth at 200 mg/L; assay type: functional; conditions: read-out: GI
# [8] = tested on: Fusarium oxysporum f. sp. niveum; experiment: Growth inhibition of Fusarium oxysporum f. sp. niveum assessed as colony diameter at 1600 mg/L measured 7 days post compound treatment (reference value: 7.0 +/- 0.63 cm); assay type: functional
# [9] = tested on: Fusarium oxysporum f. sp. niveum; experiment: Growth inhibition of Fusarium oxysporum f. sp. niveum assessed as reduction in sporulation measured 7 days post compound treatment; assay type: functional, organism-based
# Summary of the method: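 FON was grown 7 days in modified Bilay and Joffe's medium (4.0 g sodium carboxymethyl cellulose, pH 4) with cinnamic acid at 200–1600 mg L-1 or a water control. Broth was diluted 10-5–10-7, and 0.1 mL was spread on PDA and incubated in the dark at 28 °C for 4 days. Colonies were counted and converted to conidia per culture. Three replicates, mean ± SE.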
# [10] = tested on: Fusarium oxysporum f. sp. niveum; experiment: Stimulation of proteinase activity in Fusarium oxysporum f. sp. niveum at 1600 mg/L measured 7 days post compound treatment; assay type: functional
# [11] = tested on: Fusarium oxysporum f. sp. niveum; experiment: Growth inhibition of Fusarium oxysporum f. sp. niveum assessed as inhibition of mycelium dry weight at 1600 mg/L measured 7 days post compound treatment; assay type: functional; conditions: 168 h; summary of the method: as §1
# [12] = tested on: Fusarium oxysporum f. sp. niveum; experiment: Stimulation of amylase activity in Fusarium oxysporum f. sp. niveum at 1600 mg/L measured 7 days post compound treatment by DNS method (reference value: 3.7 +/- 0.5 umol/min/ml); assay type: functional
# [13] = tested on: Fusarium oxysporum f. sp. niveum; experiment: Stimulation of mycotoxin production in Fusarium oxysporum f. sp. niveum at 1600 mg/L measured 7 days post compound treatment by spectrophotometry (reference value: 26.9 +/- 4.9 ug/mL); assay type: functional
# [14] = tested on: Fusarium oxysporum f. sp. niveum; experiment: Growth inhibition of Fusarium oxysporum f. sp. niveum assessed as reduction in hyphal growth measured 7 days post compound treatment; assay type: functional, organism-based
# [15] = tested on: Fusarium oxysporum f. sp. niveum; experiment: Stimulation of cellulase activity in Fusarium oxysporum f. sp. niveum at 1600 mg/L measured 7 days post compound treatment by DNS method (reference value: 0.03 +/- 0.1 umol/min/ml); assay type: functional
# [16] = tested on: Fusarium oxysporum f. sp. niveum; experiment: Stimulation of amylase activity in Fusarium oxysporum f. sp. niveum at 400 mg/L measured 7 days post compound treatment by DNS method (reference value: 3.7 +/- 0.5 umol/min/ml); assay type: functional
structure (smiles),measurement,setting,value
O=C(O)/C=C/c1ccccc1 [CINNAMIC ACID],growth inhibition (GI),[1],Dose-dependent effect
same,Activity,[2],0.08 g
same,Activity,[3],3.21 U/min/ml
same,Activity,[4],760%
same,Activity,[5],0.052 U/ml/min
same,Activity,[6],2006%
same,inhibition of growth at 200 µg/mL,[7],94%
same,Activity,[8],0 cm
same,growth inhibition (GI),[9],Dose-dependent effect
same,Activity,[10],760%
same,inhibition at 1600 µg/mL,[11],63.3%
same,Activity,[12],4.6 µmol/min/mL
same,Activity,[13],13.25 µg/mL
same,growth inhibition (GI),[14],Dose-dependent effect
same,Activity,[15],0.33 µmol/min/mL
same,Activity,[16],5.2 µmol/min/mL
